From PubChem
V1aR counter – counter-screen for oxytocin receptor agonists: human V1a receptor agonists; AID 2797; CHO-V1R cells, Fluo-8 calcium fluorescence, agonist mode; 0% DMSO, 100% 3 nM vasopressin; 320,000 tested, 0.25% active; P37288; activation, % at 3 µM;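 active = activation above the mean activation of all tested compounds plus 3 SD, per screening run, cut at about 20% in these data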;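 also: signal is peak over basal fluorescence ratio across a 100 second FLIPR read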
OX1R antag-1 – antagonists of human orexin 1 receptor; O43613; CHO/OX1R cells, Fluo-8 calcium fluorescence, orexin A; inhibition, % at 5 µM; 330,000 tested, 0.43% active;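 active = inhibition above its plate's threshold, mean inhibition of all tested compounds on the plate plus 3 SD, cut at about 37% in these data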;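 also: 0% = orexin A challenge wells and 100% = SB-334867-A antagonist wells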
CHO parental Ca – counter-screen: ATP calcium response change in parental CHO cells | 330,000 tested, 0.63% active | AID 463079 | parental CHO-K1, ATP-induced calcium, Fluo-8 fluorescence | inhibition, % at 5.6 µM;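 active = inhibition above that plate's mean sample inhibition plus 3 SD, cut at about 26% in these data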;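 also: 0% = ATP-challenged DMSO wells and 100% = DMSO wells without ATP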
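Material – parental CHO cells · Reagent – ATP stimulus · Compound – single nominal dose of 5.6 µM per compound · Detection – Fluo-8 fluorescence · Read-out basis – percent inhibition of calcium signal · Controls – ATP-challenged DMSO wells low, unchallenged DMSO wells high · Repeats – no replicates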
OXTR agonist – human OXTR agonism; P30559; CHO-OTR cells, Fluo-8 calcium fluorescence; normalized: DMSO 0%, oxytocin 100%; activation, % at 3 µM; 320,000 tested, 0.32% active;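 active = activation above the mean of all tested compounds plus 3 SD, cutoff set per screening run, cut at about 20% in these data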;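 also: peak over basal fluorescence ratio from a 100 s FLIPR kinetic read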
Target sequence (P30559 whole entry, looked up): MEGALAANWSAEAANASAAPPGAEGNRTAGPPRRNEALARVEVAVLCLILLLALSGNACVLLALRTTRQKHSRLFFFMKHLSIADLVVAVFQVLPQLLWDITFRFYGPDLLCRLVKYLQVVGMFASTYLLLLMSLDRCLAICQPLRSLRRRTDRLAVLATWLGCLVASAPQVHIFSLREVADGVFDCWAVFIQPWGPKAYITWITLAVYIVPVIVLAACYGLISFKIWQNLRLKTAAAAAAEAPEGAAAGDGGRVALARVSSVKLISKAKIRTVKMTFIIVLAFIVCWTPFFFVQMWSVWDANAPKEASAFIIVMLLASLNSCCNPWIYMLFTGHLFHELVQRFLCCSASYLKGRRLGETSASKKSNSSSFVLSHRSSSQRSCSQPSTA
OXTR potentiate – human OXTR potentiation. P30559. CHO-OTR cells, Fluo-8 calcium fluorescence, potentiator mode; 0% = oxytocin EC15, 100% = EC100. activation, % at 3 µM. 320,000 tested, 0.061% active;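 active = activation above that plate's cutoff, the mean activation of tested compounds plus 3 SD, cut at about 6.6% in these data, passing the limit was not always enough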;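 also: 100% uses oxytocin at 75 nM as the full agonist control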
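Assay system: CHO cell line stably expressing human OTR | Also added: Oxytocin at about EC15, sub-maximal agonist stimulus | Times: Compound 6 min at room temperature before oxytocin, 100 s read | Measured by: Fluo-8 intracellular calcium fluorescence, ex 470-495, em 515-575 nm | Controls: EC15 oxytocin alone as 0%, 75 nM oxytocin as 100%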
OX1R antag-2 – OX1R (human) antagonism. AID 485270. OX1R-expressing cells, FRET antagonist read-out. inhibition, % at 6.6 µM. 330,000 tested, 1.8% active; in the data active = inhibition mostly above about 38%, no sharp cut-off; inactive = mostly below about 40%;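 also: 0% = agonist challenge alone and 100% = reference antagonist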
OX1R Fluo8 conf – OX1R (human) antagonism, confirmed | shares compounds with OX1R antag-1 | CHO/OX1R cells, orexin A calcium Fluo-8 fluorescence | inhibition, % at 5 µM | 1,100 tested, 38% active; in the data active = inhibition above about 29%;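 also: 0% = agonist challenge alone and 100% = reference antagonist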
CHO Ca triplic – counter-screen: parental CHO calcium response change, triplicate; shares compounds with OX1R antag-1; parental CHO-K1, ATP-induced calcium, Fluo-8 fluorescence; inhibition, % at 5.6 µM; 1,100 tested, 9.3% active; AID 492965;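 active = inhibition above a per-plate limit, the mean inhibition of that plate's test compounds plus 3 SD, cut at about 25% in these data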;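 also: 0% = ATP challenge with DMSO and 100% = DMSO without ATP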
An asterisk follows results filed as active; x = no result shown. Shown are actives, neighbours in structure and some others; about 2.6% of the full set was active somewhere.

SMILES	V1aR counter	OX1R antag-1	CHO parental Ca	OXTR agonist	OXTR potentiate	OX1R antag-2	OX1R Fluo8 conf	CHO Ca triplic
O=C(C1CCN(c2ncnc3c2nc2n3CCCCC2)CC1)N1CCN(c2cccc(Cl)c2)CC1	13.7	31.3	5.4	5.4	-7.8	25.8	21.9	-1.7
CC(=O)Oc1cccc(NC(=O)c2cccc(C(=O)Nc3cccc(OC(C)=O)c3)c2)c1	2.6	51.8*	-8.9	0.0	-8.7	3.0	13.7	-2.1
CC(=O)n1cc([C@@H]2C=C(C(=O)NCc3ccccc3)O[C@H](OCc3ccc(CO)cc3)C2)c2ccccc21	1.1	40.6	7.4	2.4	-15.0	22.8	16.6	1.3
O=C1CCCc2[nH]c3cccc(/C(=C/c4ccccc4)c4ccccc4)c3c21	0.4	38.9	4.4	-1.1	-9.4	47.7	19.1	0.5
CCCN1C(=O)/C(=C/C=C2\N(CC)c3ccccc3C2(C)C)SC1=S	12.7	36.7	18.8	7.3	-22.6	3.8	55.5*	51.9*
CCOC(=O)C1=CC[C@@H](c2ccccc2Cl)N(S(=O)(=O)c2ccc(C)cc2)[C@H]1C(=O)OCC	0.0	60.0*	9.6	-0.2	-4.0	26.9	10.4	5.2
CCC(CC)C(=O)c1c[nH]c(C(=O)N2CCN(c3ccc(OC)cc3)CC2)c1	2.3	-5.3	5.2	-1.8	-1.6	2.5	x	x
Cc1onc(-c2ccccc2Cl)c1C(=O)Nc1ccccc1O	6.6	-21.6	-23.0	4.0	-10.4	16.3	x	x
COc1ccc(NC(=S)Nc2cccc([N+](=O)[O-])c2)cc1	1.1	-2.4	-1.7	2.3	-4.5	7.9	x	x
O=[N+]([O-])c1c(Nc2ccc(Br)cc2)ccc2nonc12	0.6	-9.9	-4.0	-0.8	-8.0	13.4	x	x
O=C1CN(C(=O)CCCc2c[nH]c3ccccc23)c2ccccc2N1	7.3	59.2*	-3.8	8.0	-14.3	35.5	29.5*	1.0
Cc1nc2ccc3nc(NC(=O)c4ccc5c(c4)OCCO5)sc3c2s1	-1.2	-8.1	-4.8	-0.6	-0.1	15.5	x	x
Cc1ccc(-n2c(-c3ccccc3)c[n+]3c2CCC3)cc1	0.2	-6.4	-8.8	1.1	-1.2	22.9	x	x
COc1ccc(/C(O)=C2/C(=O)C(=O)N(CCN3CCOCC3)C2c2ccc(C)cc2)cc1 (stereo not given)	1.2	-0.9	-12.3	1.1	-2.1	6.2	x	x
FC(F)(F)c1nnc(Nc2ccc(Cl)cc2)s1	9.2	42.4*	16.7	3.9	-12.8	9.1	-8.5	-3.4
O=C(NCCc1ccccc1)c1ccc(-c2ccccc2C(F)(F)F)o1	-0.4	-25.4	-22.6	-1.0	-9.9	4.2	x	x
CCC(C(=O)NC1CCCCC1)N(Cc1cccs1)C(=O)CCC(=O)Nc1cc(C)on1 (stereo not given)	-0.9	-22.9	-19.8	-1.2	-5.9	3.1	x	x
COc1ccc(Cl)cc1C(=O)Nc1ccc(NC(C)=O)cc1	1.7	2.7	-0.4	2.4	-2.9	29.0	x	x
CCN(CC(=O)Nc1cc(S(=O)(=O)N2CCCCC2)ccc1Cl)Cc1ccccc1	1.3	-26.5	27.2	1.5	-11.1	14.9	x	x
COC(=O)c1c(C)oc2ccc(N(C(=O)c3ccncc3)S(=O)(=O)c3ccc(C)cc3)cc12	2.8	38.7*	16.6	-0.7	-12.7	32.4	12.3	13.5
Cc1ccccc1OCCC(=O)Nc1ccccc1C(=O)NC1CC1	-0.7	-38.6	-15.9	-2.2	10.0	10.0	x	x
CCCCn1c(=O)[nH]c2nc3cc(N)ccc3nc2c1=O	29.8*	60.6*	36.1	50.2*	-12.2	38.8	34.7*	28.6*
O=C(Nc1ccc(Cl)cc1)Nc1cc([N+](=O)[O-])ccc1F	6.4	13.9	3.1	4.6	-6.9	16.1	x	x
COc1ccc(S(=O)(=O)Nc2ccc(S(=O)(=O)N3CCCCC3)cc2)cc1	23.8*	30.9	22.2	21.1*	-25.6	17.5	15.0	-0.7
CCCC(=O)Nc1ccc(Sc2ccc([N+](=O)[O-])cc2)cc1	8.0	38.4	24.6	2.6	-16.0	49.3	9.3	9.7
